Assay results: ChEMBL document CHEMBL1134306, “New antimitotic agents with activity in multi-drug-resistant cell lines and in vivo efficacy in murine tumor models” (J Med Chem, 2001)

Assays:
Mus musculus [1] = assay: (§1) Half-life following intravenous dosing, tested in vivo in mice; type: ADME, organism-based
Mus musculus [2] = assay: Time to maximum plasma concentration following oral dosing, tested in vivo in mice; settings: in vivo
NCI-H460 = assay: Effective dose against NCI-H460 cell line.; type: functional; settings: Homo sapiens, read-out: ED50 (the source's name)
Summary of the method: (§2)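 HCT-15 (MDR+) or NCI-H460 (MDR−) cells in growth medium treated with compounds over a range of concentrations for 48 h. Cells then trypsinized and counted per well with a Coulter counter. ED50 derived from cell number. Compounds at 1 μM or below were retested in both lines. Values reported as mean ± SD.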

HCT-15 = assay: Effective dose against HCT-15 cell line.; type: functional; settings: Homo sapiens, read-out: ED50 (the source's name); summary of the method: as §2
[3] = Integrated compound concentration with respect to time following oral dosing, tested in vivo in mice; type: ADME, organism-based; settings: mouse
Mus musculus [4] = assay: (§3) Maximum plasma concentration following intravenous dosing, tested in vivo in mice; type: ADME, organism-based; set-up: route intravenous; settings: in vivo
Mus musculus [5] = assay: (§4) Area under the curve following intravenous dosing, integrated compound concentration with respect to time, tested in vivo in mice; type: ADME, organism-based
[6] = Volume of distribution following intravenous dosing, tested in vivo in mice; type: ADME, organism-based; settings: mouse, read-out: Vc
[7] = Oral bioavailability in mouse; type: ADME, organism-based; settings: in vivo
[8] = as §1; type: ADME, organism-based; settings: mouse
[9] = Time to maximum plasma concentration following oral dosing, tested in vivo in mice; settings: mouse, plasma
[10] = as §3; type: ADME, organism-based; set-up: route intravenous; settings: mouse, plasma
[11] = as §4; type: ADME, organism-based; settings: mouse

Row | Compound | EC50 (NCI-H460) [µM] | EC50 (HCT-15) [µM] | other results
1 | COc1cc(C2OC(c3ccc(N(C)C)cc3)=NN2C(=O)CNC=O)cc(OC)c1OC (configuration not stated) | 0.04 | 0.035 | 
2 | COc1cc(C2OC(c3ccc(N(C)C)cc3)=NN2C(=O)CN)cc(OC)c1OC (configuration not stated) | 0.66 | 0.65 | 
3 | COc1cc(-c2nnc(-c3ccc(N(C)C)cc3)o2)cc(OC)c1OC | 106 | 92 | 
4 | COc1cc(C2CN=C(c3ccc4c(c3)CCN4C)O2)cc(OC)c1OC (configuration not stated) | 0.82 | 0.61 | 
5 | COc1cc(C2COC(c3ccc(N(C)C)cc3)O2)cc(OC)c1OC (configuration not stated) | 8.3 | 2.4 | 
6 | COc1cc(C2CN=C(c3ccc4c(ccn4C)c3)O2)cc(OC)c1OC (configuration not stated) | 0.028 | 0.018 | half-life [8]: 114 min; Tmax [9]: 24 min; AUC [3]: 1780 ng·h/mL; Cmax [10]: 799 ng/mL; AUC [11]: 5120 ng·h/mL; Vd [6]: 1.4 L/kg; bioavailability [7]: 35%
7 | COc1cc(C2OC(c3ccc(N(C)C)cc3)=NN2C(=O)CO)cc(OC)c1OC (configuration not stated) | 0.043 | 0.026 | 
8 | COc1cc(C2CN=C(c3ccc4c(c3)CCCN4C)O2)cc(OC)c1OC (configuration not stated) | 0.32 | 0.66 | 
9 | COc1cc(-c2nnc(-c3ccc(N(C)C)cc3)s2)cc(OC)c1OC | 1000 | 231 | 
10 | COc1cc(C2CN=C(c3ccc(C)c(N)c3)O2)cc(OC)c1OC (configuration not stated) | 0.063 | 0.082 | 
11 | COc1cc(C2SC(c3ccc(N(C)C)cc3)=NN2C(C)=O)cc(OC)c1OC (configuration not stated) | 0.35 | 0.61 | 
12 | COc1cc(C2CN=C(c3ccc(N(C)C)cc3)O2)cc(OC)c1OC (configuration not stated) | 0.35 | 0.12 | half-life [8]: 48 min; Tmax [9]: 54 min; AUC [3]: 1660 ng·h/mL; Cmax [10]: 891 ng/mL; AUC [11]: 3410 ng·h/mL; Vd [6]: 3.3 L/kg; bioavailability [7]: 49%
13 | COc1cc(C2OC(c3ccc(N)c(C)c3)=NN2C(C)=O)cc2c1OCO2 (configuration not stated) | 0.63 | 0.62 | 
14 | COc1cc(C2CN=C(c3ccc4nc(O)oc4c3)O2)cc(OC)c1OC (configuration not stated) | 72 | 4.3 | 
15 | COc1ccc(C2=NCC(c3cc(OC)c(OC)c(OC)c3)O2)cc1N (configuration not stated) | 0.073 | 0.082 | 
16 | COc1cc(C2OC(c3ccc(N(C)C)cc3)=NN2C(=O)CN(C)C)cc(OC)c1OC (configuration not stated) | 74 | 80 | 
17 | COc1cc(C2CN=C(c3ccc4[nH]ccc4c3)O2)cc(OC)c1OC (configuration not stated) | 0.116 | 0.097 | 
18 | COc1cc(C2OC(c3ccc(N(C)C)cc3)=NN2C(=O)CN=[N+]=[N-])cc(OC)c1OC (configuration not stated) | 0.53 | 0.15 | 
19 | COc1cc(OC)c(C2OC(c3ccc(N(C)C)cc3)=NN2C(C)=O)c(OC)c1 (configuration not stated) | 40 | 71 | 
20 | COc1cc(C2OC(c3ccc(N(C)C)cc3)=NN2C=O)cc(OC)c1OC (configuration not stated) | 0.12 | 0.096 | 

The next lines start with results.

Row | EC50 (NCI-H460) [µM] | EC50 (HCT-15) [µM] | Compound | other results
21 | 0.059 | 0.042 | COc1cc(C2OC(c3ccc(N)c(C)c3)=NN2C(C)=O)cc(OC)c1OC (configuration not stated) | T1/2 (Mus musculus [1]): 66 min; T max (Mus musculus [2]): 102 min; AUC [3]: 147 ng·h/mL; Cmax (Mus musculus [4]): 59 ng/mL; AUC (Mus musculus [5]): 2109 ng·h/mL; Vd [6]: 2.2 L/kg; bioavailability [7]: 7%
22 | 5.7 | 1.5 | CC(=O)N1N=C(c2ccc(N(C)C)cc2)OC1c1cc(C)c(C)c(C)c1 (configuration not stated) | 
23 | 33 | 45 | CCOC(=O)C(=O)N1N=C(c2ccc(N(C)C)cc2)OC1c1cc(OC)c(OC)c(OC)c1 (configuration not stated) | 
24 | 6.8 | 7.5 | COc1ccc(C2OC(c3ccc(N(C)C)cc3)=NN2C(C)=O)c(OC)c1OC (configuration not stated) | 
25 | 1000 | 365 | COc1cc(-c2cc(-c3ccc(N)c(C)c3)nn2C(C)=O)cc(OC)c1OC | 
26 | 0.015 | 0.54 | CC(=O)O[C@H]1C(=O)[C@@]2(C)[C@H]([C@H](OC(=O)c3ccccc3)[C@]3(O)C[C@H](OC(=O)[C@H](O)[C@@H](NC(=O)c4ccccc4)c4ccccc4)C(C)=C1C3(C)C)[C@]1(OC(C)=O)CO[C@@H]1C[C@@H]2O [PACLITAXEL] | 
27 | 0.044 | 0.033 | COc1cc(C2OC(c3ccc(N(C)C)cc3)=NN2C(C)=O)cc(OC)c1OC (configuration not stated) | T1/2 (Mus musculus [1]): 66 min; T max (Mus musculus [2]): 24 min; AUC [3]: 155 ng·h/mL; Cmax (Mus musculus [4]): 113 ng/mL; AUC (Mus musculus [5]): 3170 ng·h/mL; Vd [6]: 3.3 L/kg; bioavailability [7]: 4.9%
28 | 0.072 | 0.019 | COc1cc(C2OC(c3ccc(N(C)C)cc3)=NN2C(=O)COC(C)=O)cc(OC)c1OC (configuration not stated) | 
29 | 109 | 65 | COc1cc(C2OC(c3ccccc3N(C)C)=NN2C(C)=O)cc(OC)c1OC (configuration not stated) | 
30 | 5.1 | 8.2 | COc1ccc(C2OC(c3ccc(N(C)C)cc3)=NN2C(C)=O)cc1OC (configuration not stated) | 
31 | 0.26 | 0.16 | COc1cc(C2OC(c3cccc(N(C)C)c3)=NN2C(C)=O)cc(OC)c1OC (configuration not stated) | 
32 | 1000 | 198 | COc1cc(OC)c(C2OC(c3ccc(N)c(C)c3)=NN2C(C)=O)cc1OC (configuration not stated) | 
33 | 60 | 178 | CCCCNC(=O)c1c(OC)cc(C2OC(c3ccc(N)c(C)c3)=NN2C(C)=O)cc1OC (configuration not stated) | 
34 | 13 | 78 | COc1cc(C2OC(c3ccc(N(C)C)cc3)=NN2C(C)=O)cc(OC)c1OC(C)=O (configuration not stated) | 
35 | 0.48 | 0.18 | COc1cc(C2OC(c3ccc(N(C)C)cc3)=NN2C(=O)CNC(C)=O)cc(OC)c1OC (configuration not stated) | 
36 | 106 | 40 | COC(=O)N1N=C(c2ccc(N(C)C)cc2)OC1c1cc(OC)c(OC)c(OC)c1 (configuration not stated) | 
37 | 0.51 | 0.28 | COC(=O)c1c(OC)cc(C2OC(c3ccc(N)c(C)c3)=NN2C(C)=O)cc1OC (configuration not stated) | 
